# Reference: ChEMBL document CHEMBL3785029, “Synthesis and Characterization of Fatty Acid Conjugates of Niacin and Salicylic Acid” (J Med Chem, 2016)
# Calls of active or inactive are those of the source. No cut-off for these calls is given here.
# Columns and labels:
# Rattus norvegicus [1] = test: Cmax in portal vein cannulated Sprague-Dawley rat assessed as (S)-N-(pyrrolidin-3-yl)nicotinamide at 30 mg/kg, po measured up to 140 mins; assay type: ADME, organism-based; parameters: dose 30 mg/kg, route oral; details: in vivo
# Summary of the method: (§1)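 Sprague Dawley rats surgically fitted with indwelling jugular vein and portal vein cannulas; oral dosing, then serial blood draws from both portal and jugular veins at 10, 20, 40 min and 1, 2, 4, 6 hr post dose; plasma analysed for parent and metabolites by LC/MS/MS.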
# Rattus norvegicus [2] = test: Cmax in portal vein cannulated Sprague-Dawley rat assessed nicotinuric acid at 30 mg/kg, po measured up to 140 mins; assay type: ADME, organism-based; parameters: dose 30 mg/kg, route oral; details: in vivo; summary of the method: as §1
# Rattus norvegicus [3] = test: Cmax in jugular vein cannulated Sprague-Dawley rat assessed as (S)-N-(pyrrolidin-3-yl)nicotinamide at 30 mg/kg, po measured up to 140 mins; assay type: ADME, organism-based; parameters: dose 30 mg/kg, route oral; details: in vivo; summary of the method: as §1
# [4] = Cmax in portal vein cannulated Sprague-Dawley rat at 30 mg/kg, po measured up to 140 mins; assay type: ADME, organism-based; parameters: dose 30 mg/kg, route oral; details: portal vein blood; summary of the method: as §1
# [5] = Cmax in jugular vein cannulated Sprague-Dawley rat at 30 mg/kg, po measured up to 140 mins; assay type: ADME, organism-based; parameters: dose 30 mg/kg, route oral; details: jugular vein blood; summary of the method: as §1
# Rattus norvegicus [6] = test: Cmax in jugular vein cannulated Sprague-Dawley rat assessed nicotinuric acid at 30 mg/kg, po measured up to 140 mins; assay type: ADME, organism-based; parameters: dose 30 mg/kg, route oral; details: in vivo; summary of the method: as §1
# Mus musculus [7] = species on record: Mus musculus; details: 3.2 mM
# Plasma = test: Drug level in Sprague-Dawley rat plasma treated with N-(2-(4Z,7Z,10Z,13Z,16Z,19Z)-docosa-4,7,10,13,16,19-hexaenamidoethyl)-2-hydroxybenzamide at 300 mg/kg, po measured up to 24 hrs post dose; assay type: ADME, organism-based; details: in vivo
# Summary of the method: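 Single oral dose of 300 mg/kg to Sprague Dawley rats. Plasma collected at 0, 0.5, 1, 2, 4, 8 and 24 hr. Analytes were the parent, the salicylate-linker and linker-DHA metabolites, salicylic acid and salicyluric acid; Cmax and AUClast derived.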
# [8] = Drug uptake in lysosomes of human HuH7 cells at 25 uM after 30 mins by LysoTracker/DAPI staining-based confocal microscopy; assay type: ADME, cell-based, Lysosome; details: huh-7, 0.5 h
# [9] = Drug uptake in endoplasmic reticulum of human HuH7 cells at 25 uM after 30 mins by LysoTracker/DAPI staining-based confocal microscopy; assay type: ADME, cell-based; details: huh-7, 0.5 h
# Summary of the method: (§2)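 HuH-7 hepatocellular carcinoma cells were plated overnight in DMEM with 10% FBS. They were transduced for 48 h with BacMam CellLight ER-RFP or Late Endosomes-RFP organelle markers. Cells were then exposed for 30 min to fluorescent cis-parinaric acid conjugate in DMEM at 25 µM. They were fixed in 4% paraformaldehyde for 2 min at 37 °C, washed with PBS, mounted with anti-fade DAPI and imaged by confocal microscopy at 63X.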
# [10] = target: T1, Sterol regulatory element-binding protein 2 (Homo sapiens) (UniProt Q12772); test: Inhibition of SREBP2 maturation in human HepG2 cells at 50 uM after overnight incubation by immunoblot analysis; assay type: cell-based
# T1 sequence (whole entry): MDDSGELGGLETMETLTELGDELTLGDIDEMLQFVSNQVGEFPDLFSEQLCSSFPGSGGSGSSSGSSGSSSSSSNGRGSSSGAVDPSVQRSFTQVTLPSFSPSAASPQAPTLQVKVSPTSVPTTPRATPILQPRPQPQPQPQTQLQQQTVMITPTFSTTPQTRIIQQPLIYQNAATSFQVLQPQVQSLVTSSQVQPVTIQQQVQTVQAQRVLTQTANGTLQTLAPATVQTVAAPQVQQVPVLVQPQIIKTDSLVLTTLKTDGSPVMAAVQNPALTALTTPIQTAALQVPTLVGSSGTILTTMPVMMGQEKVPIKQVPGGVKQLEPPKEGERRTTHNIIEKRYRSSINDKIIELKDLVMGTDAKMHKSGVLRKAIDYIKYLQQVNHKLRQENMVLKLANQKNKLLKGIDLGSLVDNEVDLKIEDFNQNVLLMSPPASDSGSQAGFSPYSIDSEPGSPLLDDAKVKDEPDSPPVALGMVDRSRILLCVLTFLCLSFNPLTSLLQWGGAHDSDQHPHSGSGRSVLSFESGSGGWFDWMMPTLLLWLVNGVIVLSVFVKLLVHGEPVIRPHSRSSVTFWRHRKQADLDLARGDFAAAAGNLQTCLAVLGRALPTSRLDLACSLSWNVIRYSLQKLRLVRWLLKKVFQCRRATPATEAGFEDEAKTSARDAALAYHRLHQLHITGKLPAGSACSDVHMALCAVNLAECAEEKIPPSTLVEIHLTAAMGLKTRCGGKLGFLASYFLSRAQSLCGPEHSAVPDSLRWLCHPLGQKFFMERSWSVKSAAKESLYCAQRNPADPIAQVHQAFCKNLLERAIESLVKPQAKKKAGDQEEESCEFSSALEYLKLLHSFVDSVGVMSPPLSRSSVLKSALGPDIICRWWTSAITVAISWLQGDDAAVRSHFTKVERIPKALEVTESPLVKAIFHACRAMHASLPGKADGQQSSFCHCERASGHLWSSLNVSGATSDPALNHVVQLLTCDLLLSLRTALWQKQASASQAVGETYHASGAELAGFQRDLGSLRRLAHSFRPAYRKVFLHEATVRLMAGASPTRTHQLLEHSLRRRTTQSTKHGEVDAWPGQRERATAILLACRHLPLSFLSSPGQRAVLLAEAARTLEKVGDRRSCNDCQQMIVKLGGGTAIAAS
# Summary of the method: (§3)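 Human HepG2 cells were incubated with test agents, including 10 µM atorvastatin alone or combined with conjugate. The mature form of SREBP-2 protein was then assessed.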
# [11] = target: T1, Sterol regulatory element-binding protein 2 (Homo sapiens); test: Inhibition of SREBP2 in human HepG2 cells assessed as reduction of PCSK9 secretion at 50 uM after 16 hrs by ELISA; assay type: cell-based
# Summary of the method: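 Human HepG2 cells were treated in culture. Secreted PCSK9 in the culture supernatant was quantified with a human-specific PCSK9 ELISA.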
# [12] = Drug uptake in lysosomes of CellLight ER-RFP/BacMam 2-treated human HuH7 cells at 25 uM after 30 mins by DAPI staining-based confocal microscopy; assay type: ADME, cell-based, Lysosome; details: huh-7, 0.5 h; summary of the method: as §2
# [13] = Drug uptake in endoplasmic reticulum of CellLight ER-RFP-treated human HuH7 cells at 25 uM after 30 mins by DAPI staining-based confocal microscopy in presence of endocytosis inhibitor dynasore; assay type: ADME, cell-based; details: huh-7, 0.5 h
# Summary of the method: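 HuH-7 cells were transduced with CellLight ER-RFP BacMam 2.0 for 48 h and pretreated with 80 µM dynasore. They were then exposed to compound for 30 min, fixed in 4% formaldehyde for 2 min at 37 °C and mounted with anti-fade DAPI. Imaging was by confocal microscopy with a 63X lens.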
# [14] = Drug uptake in endoplasmic reticulum of CellLight ER-RFP/BacMam 2-treated human HuH7 cells at 25 uM after 30 mins by DAPI staining-based confocal microscopy; assay type: ADME, cell-based; details: huh-7, 0.5 h
# Summary of the method: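 HuH-7 cells were plated overnight in 10% FBS DMEM and transduced with CellLight ER-RFP BacMam 2.0 for 48 h. They were then exposed to fluorescent conjugate at 25 µM in DMEM for 30 min, fixed in 4% paraformaldehyde for 2 min at 37 °C and washed with PBS. Imaging was by confocal microscopy with a 63X lens.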
# [15] = AUClast in Sprague-Dawley rat at 30 mg/kg, po administered as single dose measured up to 6 hrs post dose by LC/MS/MS analysis; details: in vivo
# [16] = target: T1, Sterol regulatory element-binding protein 2 (Homo sapiens); details: HepG2, 10 uM
# in vivo = details: Sprague-Dawley, rat, po, 30 mg/kg
# [17] = target: T1, Sterol regulatory element-binding protein 2 (Homo sapiens); test: Induction of SREBP2 maturation in human HepG2 cells at 10 uM after overnight incubation by immunoblot analysis; assay type: cell-based; summary of the method: as §3
# Mus musculus [18] = species on record: Mus musculus; test: Inhibition of NFkappaB in mouse RAW 264.7 cells at 78.7 uM preincubated for 2 hrs followed by LPS addition for 3 hrs by luciferase reporter gene assay relative to control; assay type: cell-based
# [19] = target: T2, Fatty-acid amide hydrolase 1 (Homo sapiens, UniProt O00519); test: Drug metabolism in human HepG2 cells assessed as FAAH-mediated compound hydrolysis by measuring level of deuterium-labelled EPA-d5 released at 50 uM by LC/MS-MS analysis; assay type: ADME, cell-based; details: hepg2, 50 µM, TDE = time-dependent effect
# T2 sequence (O00519 whole entry): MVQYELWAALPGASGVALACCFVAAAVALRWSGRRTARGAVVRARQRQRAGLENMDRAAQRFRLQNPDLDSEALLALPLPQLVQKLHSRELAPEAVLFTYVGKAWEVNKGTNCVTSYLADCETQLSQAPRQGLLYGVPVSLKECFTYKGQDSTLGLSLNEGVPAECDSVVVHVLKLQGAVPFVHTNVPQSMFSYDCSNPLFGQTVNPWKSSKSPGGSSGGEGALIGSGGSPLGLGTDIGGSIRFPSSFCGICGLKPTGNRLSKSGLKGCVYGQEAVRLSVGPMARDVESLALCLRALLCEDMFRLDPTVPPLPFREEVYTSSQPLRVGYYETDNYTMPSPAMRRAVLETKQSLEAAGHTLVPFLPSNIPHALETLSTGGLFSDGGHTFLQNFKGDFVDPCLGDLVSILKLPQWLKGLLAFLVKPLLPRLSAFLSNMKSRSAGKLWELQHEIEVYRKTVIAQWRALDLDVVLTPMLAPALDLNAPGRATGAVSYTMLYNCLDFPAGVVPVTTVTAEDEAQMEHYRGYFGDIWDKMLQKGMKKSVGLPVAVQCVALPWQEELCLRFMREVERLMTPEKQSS
# Liver = test: Drug uptake in Sprague-Dawley rat liver at 100 mg/kg, po qd for 3 days measured 4 hrs post last dose; assay type: ADME, organism-based; details: in vivo
# Summary of the method: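 Sprague Dawley rats (n = 6) dosed 100 mg/kg once daily for 3 days; plasma and tissues collected four hours after the last dose and analysed for parent compound and metabolites.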
# Rattus norvegicus [20] = test: Cmax in jugular vein cannulated Sprague-Dawley rat assessed as N-(2-(methylamino)ethyl)nicotinamide at 30 mg/kg, po measured up to 140 mins; assay type: ADME, organism-based; parameters: dose 30 mg/kg, route oral; details: in vivo, BLD = below limit of detection; summary of the method: as §1
# Rattus norvegicus [21] = test: Cmax in portal vein cannulated Sprague-Dawley rat assessed as N-(2-(methylamino)ethyl)nicotinamide at 30 mg/kg, po measured up to 140 mins; assay type: ADME, organism-based; parameters: dose 30 mg/kg, route oral; details: in vivo, BLD = below limit of detection; summary of the method: as §1
smiles,measurement,setting,value
"CC/C=C\C/C=C\C/C=C\C/C=C\C/C=C\CCCC(=O)N1CCC(NC(=O)c2cccnc2)C1 (single isomer, unassigned)",Cmax,Rattus norvegicus [1],73 ng/mL
same,Cmax,Rattus norvegicus [2],13 ng/mL
same,Cmax,Rattus norvegicus [3],35 ng/mL
same,Cmax,[4],5320 ng/mL
same,Cmax,[5],564 ng/mL
same,Cmax,Rattus norvegicus [6],11 ng/mL
O=C(O)c1ccccc1O [SALICYLIC ACID],inhibition,Mus musculus [7],Active
same,Drug metabolism,Plasma,metabolite_detected
NCCNC(=O)c1ccccc1O,Drug metabolism,Plasma,metabolite_detected
O=C(O)CNC(=O)c1ccccc1O [SALICYLURIC ACID],Drug metabolism,Plasma,metabolite_detected
CC\C=C/C=C/C=C/C=C\CCCCCCCC(=O)O,Drug uptake,[8],Not Active
same,Drug uptake,[9],Not Active
CC/C=C\C/C=C\C/C=C\C/C=C\C/C=C\CCCC(=O)O,inhibition,[10],inactive
same,inhibition,[11],inactive
CC\C=C/C=C/C=C/C=C\CCCCCCCC(=O)NCCNC(=O)c1cccnc1,Drug uptake,[12],Not Active
same,Drug uptake,[13],Not Active
same,Drug uptake,[14],Active
CC\C=C/C=C/C=C/C=C\CCCCCCCC(=O)NCCNC(=O)c1ccccc1O,Drug uptake,[14],Active
O=C(O)c1cccnc1 [NIACIN],inhibition,[10],inactive
same,AUC(0-t) at 6 h,[15],6980 ng·h/mL
same,inhibition,[16],inactive
same,Cmax at 6 h,in vivo,7470 ng/mL
CC(C)c1c(C(=O)Nc2ccccc2)c(-c2ccccc2)c(-c2ccc(F)cc2)n1CC[C@@H](O)C[C@@H](O)CC(=O)O,Activity,[17],Active
CC/C=C\C/C=C\C/C=C\C/C=C\C/C=C\C/C=C\CCC(=O)O,inhibition,Mus musculus [18],Active
[2H]C([2H])([2H])C([2H])([2H])/C=C\C/C=C\C/C=C\C/C=C\C/C=C\CCCC(=O)NCCNC(=O)c1cccnc1,Drug metabolism,[19],tde
CC/C=C\C/C=C\C/C=C\C/C=C\C/C=C\CCCC(=O)N(C)CCNC(=O)c1cccnc1,Cmax,Rattus norvegicus [2],11 ng/mL
same,Drug uptake,Liver,Active
same,Cmax,[4],5060 ng/mL
same,Cmax,[5],400 ng/mL
same,Cmax,Rattus norvegicus [6],28 ng/mL
same,Cmax,Rattus norvegicus [20],BLD
same,Cmax,Rattus norvegicus [21],BLD
